Results taken from ChEMBL document CHEMBL1136741, “Role of the glycopeptide framework in the antibacterial activity of hydrophobic derivatives of glycopeptide antibiotics” (2003).
Values after ≈ are worked out from the molar mass of the structure shown.

Experiments:
[1] = system: Enterococcus faecalis; assay: Antibacterial activity against glycopeptide resistant Enterococcus faecalis 560 strain; type: functional
In short: (§1)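 MIC by broth microdilution in Mueller Hinton broth following NCCLS procedures. Compounds were dissolved in 10% DMSO in water, then diluted in broth. Final DMSO was 1.28% at 128 µg/mL antibiotic down to 0.0013% at 0.13 µg/mL. Repeat determinations were usually identical and always within 2-fold.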

[2] = system: Enterococcus faecium; assay: Antibacterial activity against glycopeptide resistant Enterococcus faecium 569 strain; type: functional; in short: as §1
[3] = system: Staphylococcus aureus; assay: Antibacterial activity against glycopeptide intermediate resistant Staphylococcus aureus 3797 strain; type: functional; in short: as §1
[4] = system: Staphylococcus epidermidis; assay: Antibacterial activity against Staphylococcus epidermis 533 strain; type: functional
[5] = system: Enterococcus faecalis; assay: Antibacterial activity against glycopeptide susceptible Enterococcus faecalis 559 strain; type: functional
In short: (§2)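 MIC by broth microdilution in Mueller Hinton broth following NCCLS procedures. Compounds dissolved in 10% DMSO in water, then diluted in broth; test range 128 to 0.13 µg/mL, final DMSO 1.28% to 0.0013% accordingly. Repeat determinations usually identical and always within 2-fold. Strain 533 is a clinical isolate; strain 602 is a clinical S. haemoliticus isolate.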

[6] = system: Staphylococcus aureus; assay: Antibacterial activity against glycopeptide intermediate resistant Staphylococcus aureus 3798 strain; type: functional; in short: as §1
[7] = system: Enterococcus faecium; assay: Antibacterial activity against glycopeptide susceptible Enterococcus faecium 568 strain; type: functional; in short: as §2
[8] = system: Staphylococcus haemolyticus; assay: Antibacterial activity against Staphylococcus haemolyticus 602 strain

Work on `CCCCCCCCCCNC(=O)[C@H]1NC(=O)[C@H]2NC(=O)[C@H](NC(=O)[C@@H]3NC(=O)[C@H](CC(N)=O)NC(=O)[C@H](NC(=O)[C@@H](CC(C)C)NC)[C@H](O)c4ccc(c(Cl)c4)Oc4cc3cc(c4O[C@@H]3O[C@H](CO)[C@@H](O)[C@H](O)[C@H]3O[C@H]3C[C@](C)(N)C(O)[C@H](C)O3)Oc3ccc(cc3Cl)[C@H]2O)c2ccc(O)c(c2)-c2c(O)cc(O)cc21` (stereo partly specified) yielded an MIC [1] of 8 µg/mL (≈ 5.04 µM), an MIC [2] of 8 µg/mL (≈ 5.04 µM) and an MIC [3] of 1 µg/mL (≈ 0.63 µM). The MIC [4] was 0.5 µg/mL (≈ 0.315 µM), the MIC [5] was 0.5 µg/mL (≈ 0.315 µM) and the MIC [6] was 1 µg/mL (≈ 0.63 µM). It also gave an MIC [7] of 0.5 µg/mL (≈ 0.315 µM) and an MIC [8] of 1 µg/mL (≈ 0.63 µM).
`NC(=O)C[C@@H]1NC(=O)[C@H](N)[C@H](O)c2ccc(c(Cl)c2)Oc2cc3cc(c2O)Oc2ccc(cc2)[C@@H](O)[C@@H]2NC(=O)[C@H](NC(=O)[C@@H]3NC1=O)c1ccc(O)c(c1)-c1c(O)cc(O)cc1[C@@H](C(=O)O)NC2=O` was tested, and the MIC [3] was > 128 µg/mL, the MIC [4] was > 128 µg/mL and the MIC [5] was > 128 µg/mL. For the same compound, the MIC [6] was > 128 µg/mL, the MIC [7] was > 128 µg/mL and the MIC [8] was > 128 µg/mL.
With `C[C@@H]1O[C@@H](O[C@H]2[C@H](Oc3c4cc5cc3Oc3ccc(cc3Cl)[C@@H](O)[C@@H](N)C(=O)N[C@@H](CC(N)=O)C(=O)N[C@H]5C(=O)N[C@H]3C(=O)N[C@H](C(=O)N[C@H](C(=O)NCc5ccc(-c6ccc(Cl)cc6)cc5)c5cc(O)cc(O)c5-c5cc3ccc5O)[C@H](O[C@H]3C[C@](C)(N)[C@@H](O)[C@H](C)O3)c3ccc(cc3)O4)O[C@H](CO)[C@@H](O)[C@@H]2O)C[C@](C)(N)[C@H]1O` the MIC [1] was 4 µg/mL (≈ 2.45 µM), the MIC [2] was 2 µg/mL (≈ 1.23 µM) and the MIC [3] was 8 µg/mL (≈ 4.91 µM). For the same compound, the MIC [4] was 4 µg/mL (≈ 2.45 µM), the MIC [5] was 4 µg/mL (≈ 2.45 µM) and the MIC [6] was 8 µg/mL (≈ 4.91 µM). It also gave an MIC [7] of 4 µg/mL (≈ 2.45 µM) and an MIC [8] of 4 µg/mL (≈ 2.45 µM).
Work on `CCCCCCCCCCNC(=O)[C@H]1NC(=O)[C@H]2NC(=O)[C@H](NC(=O)[C@H](N)c3cc(Oc4ccc(C[C@@H](N)CO)cc4Cl)c(O)c(c3)Oc3ccc(cc3Cl)[C@H]2O[C@@H]2O[C@@H](CO)[C@@H](O)[C@H](O)[C@@H]2NC(C)=O)c2ccc(O)c(c2)-c2c(O[C@H]3O[C@H](CO)[C@@H](O)[C@@H](O)[C@@H]3O)cc(O)cc21` yielded an MIC [1] of 64 µg/mL (≈ 45.9 µM), an MIC [2] of 16 µg/mL (≈ 11.5 µM) and an MIC [3] of 32 µg/mL (≈ 22.9 µM). It also gave an MIC [4] of 16 µg/mL (≈ 11.5 µM), an MIC [5] of 16 µg/mL (≈ 11.5 µM) and an MIC [6] of 16 µg/mL (≈ 11.5 µM). The MIC [7] was 16 µg/mL (≈ 11.5 µM) and the MIC [8] was 32 µg/mL (≈ 22.9 µM).
`CCCCCCCCCCNC(=O)[C@H]1NC(=O)[C@H]2NC(=O)[C@H](NC(=O)[C@@H]3NC(=O)[C@H](CC(N)=O)NC(=O)[C@H](NC(=O)[C@@H](CC(C)C)NC)[C@H](O)c4ccc(c(Cl)c4)Oc4cc3cc(c4O)Oc3ccc(cc3)[C@H]2O)c2ccc(O)c(c2)-c2c(O)cc(O)cc21` was tested, and the MIC [1] was 4 µg/mL (≈ 3.2 µM), the MIC [2] was 4 µg/mL (≈ 3.2 µM) and the MIC [3] was 4 µg/mL (≈ 3.2 µM). It also gave an MIC [4] of 4 µg/mL (≈ 3.2 µM), an MIC [5] of 4 µg/mL (≈ 3.2 µM) and an MIC [6] of 4 µg/mL (≈ 3.2 µM). For the same compound, the MIC [7] was 4 µg/mL (≈ 3.2 µM) and the MIC [8] was 4 µg/mL (≈ 3.2 µM).
Work on `CN[C@H](CC(C)C)C(=O)N[C@H]1C(=O)N[C@@H](CC(N)=O)C(=O)N[C@H]2C(=O)N[C@H]3C(=O)N[C@H](C(=O)N[C@H](C(=O)NCc4ccc(-c5ccc(Cl)cc5)cc4)c4cc(O)cc(O)c4-c4cc3ccc4O)[C@H](O[C@H]3C[C@](C)(N)[C@@H](O)[C@H](C)O3)c3ccc(cc3)Oc3cc2cc(c3O[C@@H]2O[C@H](CO)[C@@H](O)[C@H](O)[C@H]2O[C@H]2C[C@](C)(N)[C@@H](O)[C@H](C)O2)Oc2ccc(cc2Cl)[C@H]1O` yielded an MIC [1] of 4 µg/mL (≈ 2.28 µM), an MIC [2] of 4 µg/mL (≈ 2.28 µM) and an MIC [3] of 4 µg/mL (≈ 2.28 µM). For the same compound, the MIC [4] was 2 µg/mL (≈ 1.14 µM), the MIC [5] was 2 µg/mL (≈ 1.14 µM) and the MIC [6] was 4 µg/mL (≈ 2.28 µM). For the same compound, the MIC [7] was 1 µg/mL (≈ 0.569 µM) and the MIC [8] was 1 µg/mL (≈ 0.569 µM).
In the case of `C[C@@H]1O[C@@H](O[C@H]2[C@H](Oc3c4cc5cc3Oc3ccc(cc3Cl)[C@@H](O)[C@@H](N)C(=O)N[C@@H](CC(N)=O)C(=O)N[C@H]5C(=O)N[C@H]3C(=O)N[C@H](C(=O)N[C@H](C(=O)O)c5cc(O)cc(O)c5-c5cc3ccc5O)[C@H](O[C@H]3C[C@](C)(N)[C@@H](O)[C@H](C)O3)c3ccc(cc3)O4)O[C@H](CO)[C@@H](O)[C@@H]2O)C[C@](C)(N)[C@H]1O`, the MIC [1] is reported as > 128 µg/mL, the MIC [2] is reported as > 128 µg/mL and the MIC [3] is reported as 64 µg/mL (≈ 44.7 µM). For the same compound, the MIC [4] was 16 µg/mL (≈ 11.2 µM), the MIC [5] was 16 µg/mL (≈ 11.2 µM) and the MIC [6] was 64 µg/mL (≈ 44.7 µM). It also gave an MIC [7] of 16 µg/mL (≈ 11.2 µM) and an MIC [8] of 16 µg/mL (≈ 11.2 µM).
Work on `CCCCCCCCCCNC(=O)[C@H]1NC(=O)[C@H]2NC(=O)[C@H](NC(=O)[C@@H]3NC(=O)[C@H](CC(N)=O)NC(=O)[C@H](N)[C@H](O)c4ccc(c(Cl)c4)Oc4cc3cc(c4O[C@@H]3O[C@H](CO)[C@@H](O)[C@H](O)[C@H]3O[C@H]3C[C@](C)(N)[C@@H](O)[C@H](C)O3)Oc3ccc(cc3)[C@H]2O[C@H]2C[C@](C)(N)[C@@H](O)[C@H](C)O2)c2ccc(O)c(c2)-c2c(O)cc(O)cc21` yielded an MIC [1] of 4 µg/mL (≈ 2.55 µM), an MIC [2] of 2 µg/mL (≈ 1.27 µM) and an MIC [3] of 4 µg/mL (≈ 2.55 µM). For the same compound, the MIC [4] was 0.5 µg/mL (≈ 0.318 µM), the MIC [5] was 2 µg/mL (≈ 1.27 µM) and the MIC [6] was 8 µg/mL (≈ 5.1 µM). It also gave an MIC [7] of 2 µg/mL (≈ 1.27 µM) and an MIC [8] of 1 µg/mL (≈ 0.637 µM).
`CCCCCCCCCCNC(=O)[C@H]1NC(=O)[C@H]2NC(=O)[C@H](NC(=O)[C@@H]3NC(=O)[C@H](CC(N)=O)NC(=O)[C@H](N)[C@H](O)c4ccc(c(Cl)c4)Oc4cc3cc(c4O)Oc3ccc(cc3)[C@H]2O)c2ccc(O)c(c2)-c2c(O)cc(O)cc21` was tested, and the MIC [1] was > 128 µg/mL, the MIC [2] was 64 µg/mL (≈ 57.1 µM) and the MIC [3] was 32 µg/mL (≈ 28.5 µM). It also gave an MIC [4] of 16 µg/mL (≈ 14.3 µM), an MIC [5] of 64 µg/mL (≈ 57.1 µM) and an MIC [6] of 32 µg/mL (≈ 28.5 µM). It also gave an MIC [7] of 64 µg/mL (≈ 57.1 µM) and an MIC [8] of 64 µg/mL (≈ 57.1 µM).
For `CN[C@H](CC(C)C)C(=O)N[C@H]1C(=O)N[C@@H](CC(N)=O)C(=O)N[C@H]2C(=O)N[C@H]3C(=O)N[C@H](C(=O)N[C@H](C(=O)NCc4ccc(-c5ccc(Cl)cc5)cc4)c4cc(O)cc(O)c4-c4cc3ccc4O)[C@H](O)c3ccc(cc3)Oc3cc2cc(c3O)Oc2ccc(cc2Cl)[C@H]1O`, the MIC [1] was 8 µg/mL (≈ 6.11 µM), the MIC [2] was 8 µg/mL (≈ 6.11 µM) and the MIC [3] was 8 µg/mL (≈ 6.11 µM). It also gave an MIC [4] of 4 µg/mL (≈ 3.06 µM), an MIC [5] of 8 µg/mL (≈ 6.11 µM) and an MIC [6] of 8 µg/mL (≈ 6.11 µM). For the same compound, the MIC [7] was 8 µg/mL (≈ 6.11 µM) and the MIC [8] was 8 µg/mL (≈ 6.11 µM).
`CCCCCCCCCCNC(=O)[C@H]1NC(=O)[C@H]2NC(=O)[C@H](NC(=O)[C@@H]3NC(=O)[C@H](CC(N)=O)NC(=O)[C@H](NC(=O)[C@@H](CC(C)C)NC)[C@H](O)c4ccc(c(Cl)c4)Oc4cc3cc(c4O[C@@H]3O[C@H](CO)[C@@H](O)[C@H](O)[C@H]3O[C@H]3C[C@](C)(N)[C@@H](O)[C@H](C)O3)Oc3ccc(cc3)[C@H]2O[C@H]2C[C@](C)(N)[C@@H](O)[C@H](C)O2)c2ccc(O)c(c2)-c2c(O)cc(O)cc21` gave an MIC [1] of 4 µg/mL (≈ 2.36 µM), an MIC [2] of 2 µg/mL (≈ 1.18 µM) and an MIC [3] of 4 µg/mL (≈ 2.36 µM). For the same compound, the MIC [4] was 0.13 µg/mL (≈ 0.0766 µM), the MIC [5] was 1 µg/mL (≈ 0.589 µM) and the MIC [6] was 4 µg/mL (≈ 2.36 µM). It also gave an MIC [7] of 0.5 µg/mL (≈ 0.295 µM) and an MIC [8] of 0.13 µg/mL (≈ 0.0766 µM).
With `CN[C@H](CC(C)C)C(=O)N[C@H]1C(=O)N[C@@H](CC(N)=O)C(=O)N[C@H]2C(=O)N[C@H]3C(=O)N[C@H](C(=O)N[C@H](C(=O)O)c4cc(O)cc(O)c4-c4cc3ccc4O)[C@H](O)c3ccc(c(Cl)c3)Oc3cc2cc(c3O[C@@H]2O[C@H](CO)[C@@H](O)[C@H](O)[C@H]2O[C@H]2C[C@](C)(N)[C@H](O)[C@H](C)O2)Oc2ccc(cc2Cl)[C@H]1O` [VANCOMYCIN] the MIC [1] was > 128 µg/mL, the MIC [2] was > 128 µg/mL and the MIC [3] was 16 µg/mL (≈ 11 µM). It also gave an MIC [5] of 1 µg/mL (≈ 0.69 µM) and an MIC [6] of 8 µg/mL (≈ 5.52 µM).
